Source: ChEMBL document CHEMBL1132575 (J Med Chem, 1999)

Assays:
[1] = biological target: T1, 5-hydroxytryptamine receptor 1D (Homo sapiens, UniProt P28221); experiment: In vitro receptor binding affinity for cloned human 5-hydroxytryptamine 1D receptor
Summary of the method: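 Radioligand binding assay in cell lines expressing the human 5-HT1D receptor; affinity reported as Ki values. Further procedural detail is referenced to earlier work.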

[2] = biological target: T1, 5-hydroxytryptamine receptor 1D; experiment: Intrinsic activity for 5-hydroxytryptamine 1D receptor; type: functional
Summary of the method: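 Agonism measured as inhibition of forskolin-stimulated adenylyl cyclase in cell lines expressing the human 5-HT1D receptor.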

[3] = biological target: T2, 5-hydroxytryptamine receptor 1A (Homo sapiens, UniProt P08908); experiment: In vitro receptor binding affinity for cloned human 5-hydroxytryptamine 1A receptor
T2 sequence (P08908 whole entry): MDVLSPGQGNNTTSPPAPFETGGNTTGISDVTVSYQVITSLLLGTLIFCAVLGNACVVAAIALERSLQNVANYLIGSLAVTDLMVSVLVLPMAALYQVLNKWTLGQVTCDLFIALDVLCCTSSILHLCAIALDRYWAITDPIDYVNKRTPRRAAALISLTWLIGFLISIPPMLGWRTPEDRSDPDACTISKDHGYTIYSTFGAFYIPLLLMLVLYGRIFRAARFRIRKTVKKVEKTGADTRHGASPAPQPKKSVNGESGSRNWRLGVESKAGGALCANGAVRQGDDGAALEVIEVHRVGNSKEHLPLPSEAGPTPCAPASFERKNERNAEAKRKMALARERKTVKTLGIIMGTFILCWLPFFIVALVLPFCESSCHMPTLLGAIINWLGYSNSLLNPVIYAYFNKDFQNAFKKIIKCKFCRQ

[4] = biological target: 5-hydroxytryptamine receptor 1B (Homo sapiens, UniProt P28222); experiment: In vitro receptor binding affinity for cloned human 5-hydroxytryptamine 1B receptor
[5] = biological target: T1, 5-hydroxytryptamine receptor 1D; experiment: Ability to inhibit forskolin-stimulated adenylate cyclase in a cell line expressing human 5-hydroxytryptamine 1D receptor; type: functional

T1 sequence (P28221 whole entry): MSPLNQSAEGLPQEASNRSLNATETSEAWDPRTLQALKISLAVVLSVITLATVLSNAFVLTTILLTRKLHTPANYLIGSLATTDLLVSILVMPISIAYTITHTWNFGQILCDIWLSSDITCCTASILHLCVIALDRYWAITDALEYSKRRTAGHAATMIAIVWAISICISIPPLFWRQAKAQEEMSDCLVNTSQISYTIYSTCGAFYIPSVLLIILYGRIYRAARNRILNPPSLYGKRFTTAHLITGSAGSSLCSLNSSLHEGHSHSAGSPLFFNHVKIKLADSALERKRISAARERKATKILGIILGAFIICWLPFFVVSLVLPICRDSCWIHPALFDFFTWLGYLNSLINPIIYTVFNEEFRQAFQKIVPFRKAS
5-hydroxytryptamine receptor 1B, sequence (P28222 whole entry): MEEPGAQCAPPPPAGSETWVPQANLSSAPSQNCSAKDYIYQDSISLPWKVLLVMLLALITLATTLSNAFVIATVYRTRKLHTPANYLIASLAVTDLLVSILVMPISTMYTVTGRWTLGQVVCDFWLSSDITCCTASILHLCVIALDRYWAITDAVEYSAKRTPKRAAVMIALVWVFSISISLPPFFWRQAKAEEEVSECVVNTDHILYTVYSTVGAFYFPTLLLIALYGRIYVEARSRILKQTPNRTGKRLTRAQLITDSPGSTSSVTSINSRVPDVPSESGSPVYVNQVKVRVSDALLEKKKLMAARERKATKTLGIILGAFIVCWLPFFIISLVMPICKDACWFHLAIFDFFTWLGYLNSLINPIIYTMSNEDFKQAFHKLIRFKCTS

With CCCNCCc1c[nH]c2ccc(C(C)(C)C)cc12 as the compound, how does the Ki [1] read?
The Ki was 6.2 nM.

For CCc1ccc2[nH]cc(CCN)c2c1, which Ki [1] is on record?
The Ki was 3.7 nM.

How did the Ki [1] turn out when CC(C)(C)c1ccc2[nH]cc(CCN)c2c1 was run?
Its Ki is 0.6 nM.

CN(C)CCc1c[nH]c2ccc(Cn3cncn3)cc12 was tested. Which Emax [2] did it give?
The Emax was 97%.

How did the Ki [1] turn out when CCCN(CCC)CCc1c[nH]c2ccc(C(C)(C)C)cc12 was run?
Its Ki is 10.8 nM.

For Cc1ccc2[nH]cc(CCN)c2c1, which Ki [1] is on record?
Its Ki is 6.4 nM.

With CN(C)CCc1c[nH]c2ccc(C(C)(C)C)cc12 as the compound, how does the Ki [1] read?
The Ki was 0.44 nM.

How did the Ki [3] turn out when CNCCc1c[nH]c2ccc(C(C)(C)C)cc12 was run?
The Ki was 6.1 nM.

And the Ki [4]?
Its Ki is 1.9 nM.

And the EC50 [5]?
The EC50 was 0.22 nM.

And the Emax [2]?
The Emax was 100%.

And the Ki [1]?
The Ki was 0.45 nM.

For NCCc1c[nH]c2ccc(C3CCCCC3)cc12, which Ki [1] is on record?
Its Ki is 3.4 nM.

Which Ki [3] does the source give for CNS(=O)(=O)CCc1ccc2[nH]cc(C3CCN(C)CC3)c2c1 here?
The Ki was 45 nM.

And the Ki [4]?
The Ki was 3.3 nM.

And the EC50 [5]?
Its EC50 is 1.6 nM.

And the Emax [2]?
Its Emax is 100%.

What about the Ki [1] of the same compound?
Its Ki is 2.3 nM.

CC(C)c1ccc2[nH]cc(CCN)c2c1 was tested. Which Ki [1] did it give?
The Ki was 1.1 nM.

CNS(=O)(=O)Cc1ccc2[nH]cc(CCN(C)C)c2c1 was tested. Which Emax [2] did it give?
Its Emax is 93%.

Which Ki [1] does the source give for NCCc1c[nH]c2ccc(C3CCCC3)cc12 here?
Its Ki is 1.7 nM.

What does the source list for CN[C@@H]1CCc2[nH]c3ccc(C(N)=O)cc3c2C1 [FROVATRIPTAN]?
Ki [3]: 62 nM; Ki [1]: […]
